The nature of data set [1]: folding enthalpy; higher = less favourable; fluorescence melt of hairpins on a sequencing array, two-state fit. To be noted: sodium 0.088 M. In a few lines: (§1)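 On a sequenced MiSeq flow cell, library hairpins with annealed Cy3 and quencher oligos were imaged for Cy3 fluorescence in 2.5 °C steps up to 60 °C, in 50 mM Na-HEPES pH 8.0, 25 mM NaCl. Normalisation used pre-quench Cy3 and control constructs. Bootstrapped two-state fits gave melting temperature and folding enthalpy, combined by inverse variance across four replicates and with fitted temperatures raised by 9.35 °C to match UV melts.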

A short description of data set [2]: melting temperature; fluorescence melt of hairpins on a sequencing array, two-state fit, raised by 9.35 °C to match UV melts. To be noted: sodium 0.088 M. In a few lines: as §1

On to GATCTCGAAGAGATC ((((((...)))))), for which the folding enthalpy in data set [1] is -34.2 kcal/mol. The Tm in data set [2] is 68.5 °C.
As for GATCTCGAAGGAGATC ((((((....)))))), the folding enthalpy in data set [1] was -32.9 kcal/mol. In data set [2], the Tm stood at 55.1 °C.
GATCTCGACGAGATC ((((((...)))))): the folding enthalpy in data set [1] is -38.9 kcal/mol. In addition, the Tm in data set [2] was found to be 57.4 °C.
The matching figures for GATCTCGAGAGAGATC ((((((....)))))): -32.6 kcal/mol and 63.7 °C.
For the sequence GATCTCGAGCGAGATC ((((((....)))))), the folding enthalpy in data set [1] is -48.4 kcal/mol. The Tm in data set [2] is 53.3 °C.
As to GATCTCGAGTGAGATC ((((((....)))))), the folding enthalpy in data set [1] was -35.7 kcal/mol. Moreover, the Tm in data set [2] is 51.8 °C.
In the same order, the values of GATCTCGCGTGAGATC ((((((....)))))) are -34.7 kcal/mol and 53.8 °C.
In the same order, the values of GATCTCGGAAACGAGGTC ((.((((....)))).)) are -50.8 kcal/mol and 50.2 °C.
The matching figures for GATCTCGGCAGAGATC ((((((....)))))): -42 kcal/mol and 68.1 °C.
Consider GATCTCGGCTGAGATC ((((((....)))))), for which the folding enthalpy in data set [1] is -44.5 kcal/mol. In addition, the Tm in data set [2] is 56.5 °C.
The matching figures for GATCTCGGTTGAGATC ((((((....)))))): -30.5 kcal/mol and 53.5 °C.
The matching figures for GATCTCGTAGGAGATC ((((((....)))))): -33.9 kcal/mol and 56.6 °C.
In the case of GATCTCGTCTGAGATC ((((((....)))))), the folding enthalpy in data set [1] was -41.8 kcal/mol. Further, the Tm in data set [2] was determined as 55.3 °C.
With GATCTCTAACGAGATC ((((((....)))))), in data set [1], the folding enthalpy is -33.4 kcal/mol. For the same sequence, the Tm in data set [2] came to 49.4 °C.
With GATCTCTATGGAGATC ((((((....)))))), the folding enthalpy in data set [1] was -42.8 kcal/mol. Further, the Tm in data set [2] was determined as 54.9 °C.
As for GATCTCTCAAGAGATC ((((((....)))))), the folding enthalpy in data set [1] is -40.8 kcal/mol. Moreover, the Tm in data set [2] worked out at 53.7 °C.
With GATCTCTCACGAGATC ((((((....)))))), the folding enthalpy in data set [1] was -37.2 kcal/mol. In addition, the Tm in data set [2] turned out to be 51.6 °C.
With GATCTCTCCAGAGATC ((((((....)))))), the folding enthalpy in data set [1] was -40.2 kcal/mol. In data set [2], the Tm stood at 56.7 °C.
In the same order, the values of GATCTCTCCGAGATC ((((((...)))))) are -40.7 kcal/mol and 56.7 °C.
In the same order, the values of GATCTCTCGCGAGATC ((((((....)))))) are -42.2 kcal/mol and 51.4 °C.
The matching figures for GATCTCTCGGGAGATC ((((((....)))))): -38.3 kcal/mol and 53.5 °C.
On to GATCTCTGCCGAGATC ((((((....)))))), for which the folding enthalpy in data set [1] is -37.9 kcal/mol. The Tm in data set [2] amounted to 51.3 °C.
Regarding GATCTCTTACGAGATC ((((((....)))))), in data set [1], the folding enthalpy is -44.7 kcal/mol. Further, the Tm in data set [2] came to 52.2 °C.
In the same order, the values of GATCTCTTCAGAGATC ((((((....)))))) are -40.9 kcal/mol and 60.1 °C.
Consider GATCTCTTGGAGATC ((((((...)))))), for which the folding enthalpy in data set [1] was -37.8 kcal/mol. In data set [2], the Tm came to 54.4 °C.
Take GATCTGAAAACAGATC ((((((....)))))): the folding enthalpy in data set [1] was -27.5 kcal/mol. In data set [2], the Tm stood at 42.8 °C.
With GATCTGAAACCAGATC ((((((....)))))), the folding enthalpy in data set [1] is -29.7 kcal/mol. Also, in data set [2], the Tm was 43 °C.
The matching figures for GATCTGAACCAGATC ((((((...)))))): -34.6 kcal/mol and 46 °C.
As to GATCTGAACTCAGATC ((((((....)))))), the folding enthalpy in data set [1] was -38.6 kcal/mol. In data set [2], the Tm is 48 °C.
On to GATCTGAAGACAGATC ((((((....)))))), for which, in data set [1], the folding enthalpy is -27.7 kcal/mol. Besides, in data set [2], the Tm was 44.8 °C.
In the case of GATCTGAATGCAGATC ((((((....)))))), the folding enthalpy in data set [1] was -30.7 kcal/mol. Further, in data set [2], the Tm turned out to be 47.3 °C.
Regarding GATCTGACACCAGATC ((((((....)))))), the folding enthalpy in data set [1] was -34.7 kcal/mol. Also, in data set [2], the Tm is 46.1 °C.
GATCTGACGACAGATC ((((((....)))))): the folding enthalpy in data set [1] was -35 kcal/mol. In addition, the Tm in data set [2] worked out at 48.5 °C.
GATCTGAGAACAGATC ((((((....)))))): the folding enthalpy in data set [1] is -27.5 kcal/mol. For the same sequence, in data set [2], the Tm was 45.1 °C.
With GATCTGAGCCCAGATC ((((((....)))))), the folding enthalpy in data set [1] was -29.7 kcal/mol. In addition, the Tm in data set [2] is 47.3 °C.
The matching figures for GATCTGAGGTCAGATC ((((((....)))))): -40.6 kcal/mol and 49.4 °C.
In the same order, the values of GATCTGAGTTCAGATC ((((((....)))))) are -43.7 kcal/mol and 49.9 °C.
GATCTGATGACAGATC ((((((....)))))): the folding enthalpy in data set [1] is -34.8 kcal/mol. Besides, the Tm in data set [2] turned out to be 48.8 °C.

The values above are taken from the array DNA melting data of Ke et al. (doi:10.1101/2024.01.08.574731).
